System: Fibroblast
Assay: Multiplex assay against human fibroblast
Assay type: toxicity, cell-based
Procedure, shortened: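 Phenotypes for tubulin, mitochondrial mass and membrane permeability are expressed as per cents of healthy-nucleus cells. Cells were stained live at seeding with Hoechst33342, BioTracker Green Microtubule Cytoskeleton Dye, MitoTracker Red and Annexin V Alexa Fluor 680, then imaged after compound addition on a CQ1 microscope at 37°C and 5% CO2. Machine-learning gating in CellPathfinder separated Hoechst high-intensity objects from normal cells, divided normal cells by nuclear state (healthy, pyknosed, fragmented) and divided pyknosed cells into mitotic or apoptotic.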

[1] = 12 h, 1 µM, compound concentration 1 uM, replicate 1
[2] = 12 h, 1 µM, compound concentration 1 uM, replicate 2
[3] = 12 h, 10 µM, compound concentration 10 uM, replicate 1
[4] = 12 h, 10 µM, compound concentration 10 uM, replicate 2
[5] = 24 h, 1 µM, compound concentration 1 uM, replicate 1
[6] = 24 h, 1 µM, compound concentration 1 uM, replicate 2
[7] = 24 h, 10 µM, compound concentration 10 uM, replicate 1
[8] = 24 h, 10 µM, compound concentration 10 uM, replicate 2
[9] = 48 h, 1 µM, compound concentration 1 uM, replicate 1
[10] = 48 h, 1 µM, compound concentration 1 uM, replicate 2
[11] = 48 h, 10 µM, compound concentration 10 uM, replicate 1
[12] = 48 h, 10 µM, compound concentration 10 uM, replicate 2

## Cc1sc2c(c1C)C(c1ccc(Cl)cc1)=N[C@H](CC(=O)OC(C)(C)C)c1nnc(C)n1-2
[1]
  Population Apoptotic (%): 43%
  Population Fragmented Nuclei (%): 15%
  Population Healthy Nuclei (%): 62%
  Population Hoechst High Intensity Objects (%): 2%
  Population Membrane Permeable-Phenotype (%): 0%
  Population Mitochondria Different-Phenotype (%): 5%
  Population Mitotic Cells (%): 56%
  Population Normal (%): 97%
  Population Pyknosed Nuclei (%): 22%
  Population Tubulin-Different-Phenotype (%): 30%
  Total Cell Count: 180
[2]
  Population Apoptotic (%): 33%
  Population Fragmented Nuclei (%): 26%
  Population Healthy Nuclei (%): 51%
  Population Hoechst High Intensity Objects (%): 5%
  Population Membrane Permeable-Phenotype (%): 15%
  Population Mitochondria Different-Phenotype (%): 10%
  Population Mitotic Cells (%): 66%
  Population Normal (%): 94%
  Population Tubulin-Different-Phenotype (%): 46%
  Total Cell Count: 159
[3]
  Population Apoptotic (%): 43%
  Population Fragmented Nuclei (%): 19%
  Population Healthy Nuclei (%): 55%
  Population Hoechst High Intensity Objects (%): 7%
  Population Membrane Permeable-Phenotype (%): 0%
  Population Mitochondria Different-Phenotype (%): 15%
  Population Mitotic Cells (%): 56%
  Population Normal (%): 92%
  Population Pyknosed Nuclei (%): 25%
  Population Tubulin-Different-Phenotype (%): 90%
  Total Cell Count: 128
[4]
  Population Apoptotic (%): 51%
  Population Fragmented Nuclei (%): 30%
  Population Healthy Nuclei (%): 39%
  Population Hoechst High Intensity Objects (%): 5%
  Population Membrane Permeable-Phenotype (%): 4%
  Population Mitochondria Different-Phenotype (%): 20%
  Population Mitotic Cells (%): 48%
  Population Normal (%): 94%
  Population Pyknosed Nuclei (%): 29%
  Population Tubulin-Different-Phenotype (%): 95%
  Total Cell Count: 169
[5]
  Population Apoptotic (%): 82%
  Population Fragmented Nuclei (%): 17%
  Population Healthy Nuclei (%): 60%
  Population Hoechst High Intensity Objects (%): 2%
  Population Membrane Permeable-Phenotype (%): 0%
  Population Mitochondria Different-Phenotype (%): 2%
  Population Mitotic Cells (%): 17%
  Population Normal (%): 97%
  Population Pyknosed Nuclei (%): 21%
  Population Tubulin-Different-Phenotype (%): 29%
  Total Cell Count: 186
[6]
  Population Apoptotic (%): 46%
  Population Fragmented Nuclei (%): 29%
  Population Healthy Nuclei (%): 50%
  Population Hoechst High Intensity Objects (%): 6%
  Population Membrane Permeable-Phenotype (%): 11%
  Population Mitochondria Different-Phenotype (%): 5%
  Population Mitotic Cells (%): 53%
  Population Normal (%): 93%
  Population Pyknosed Nuclei (%): 20%
  Population Tubulin-Different-Phenotype (%): 51%
  Total Cell Count: 149
[7]
  Population Apoptotic (%): 75%
  Population Fragmented Nuclei (%): 16%
  Population Healthy Nuclei (%): 69%
  Population Hoechst High Intensity Objects (%): 8%
  Population Membrane Permeable-Phenotype (%): 2%
  Population Mitochondria Different-Phenotype (%): 19%
  Population Mitotic Cells (%): 25%
  Population Normal (%): 91%
  Population Pyknosed Nuclei (%): 14%
  Population Tubulin-Different-Phenotype (%): 76%
  Total Cell Count: 123
[8]
  Population Apoptotic (%): 51%
  Population Fragmented Nuclei (%): 26%
  Population Healthy Nuclei (%): 45%
  Population Hoechst High Intensity Objects (%): 4%
  Population Membrane Permeable-Phenotype (%): 4%
  Population Mitochondria Different-Phenotype (%): 26%
  Population Mitotic Cells (%): 48%
  Population Normal (%): 95%
  Population Pyknosed Nuclei (%): 27%
  Population Tubulin-Different-Phenotype (%): 87%
  Total Cell Count: 165
[9]
  Population Apoptotic (%): 63%
  Population Fragmented Nuclei (%): 19%
  Population Healthy Nuclei (%): 66%
  Population Hoechst High Intensity Objects (%): 5%
  Population Membrane Permeable-Phenotype (%): 0%
  Population Mitochondria Different-Phenotype (%): 2%
  Population Mitotic Cells (%): 36%
  Population Normal (%): 94%
  Population Pyknosed Nuclei (%): 13%
  Population Tubulin-Different-Phenotype (%): 28%
  Total Cell Count: 170
[10]
  Population Apoptotic (%): 53%
  Population Fragmented Nuclei (%): 29%
  Population Healthy Nuclei (%): 49%
  Population Membrane Permeable-Phenotype (%): 12%
  Population Mitochondria Different-Phenotype (%): 10%
  Population Mitotic Cells (%): 46%
  Population Normal (%): 95%
  Population Pyknosed Nuclei (%): 21%
  Population Tubulin-Different-Phenotype (%): 69%
  Total Cell Count: 140
[11]
  Population Apoptotic (%): 50%
  Population Fragmented Nuclei (%): 21%
  Population Healthy Nuclei (%): 66%
  Population Hoechst High Intensity Objects (%): 1%
  Population Membrane Permeable-Phenotype (%): 1%
  Population Mitochondria Different-Phenotype (%): 13%
  Population Mitotic Cells (%): 50%
  Population Normal (%): 98%
  Population Pyknosed Nuclei (%): 12%
  Population Tubulin-Different-Phenotype (%): 70%
  Total Cell Count: 134
[12]
  Population Apoptotic (%): 63%
  Population Fragmented Nuclei (%): 35%
  Population Healthy Nuclei (%): 51%
  Population Membrane Permeable-Phenotype (%): 4%
  Population Mitochondria Different-Phenotype (%): 9%
  Population Mitotic Cells (%): 36%
  Population Pyknosed Nuclei (%): 13%
  Population Tubulin-Different-Phenotype (%): 88%
  Total Cell Count: 170

— ChEMBL document CHEMBL5058577, “EUbOPEN Chemogenomics Library 2 (Multiplex)” (2022)
